The test system of experiment [1] is C2C12. The experiment in a line: Upregulation of SIRT1 mRNA expression in mouse C2C12 cells at 50 uM measured after 24 hrs by qRT-PCR analysis relative to control. Type of experiment: functional. The method, boiled down: (§1)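 C2C12 seeded at 2×10^5 cells/well, grown to 90% confluence, then differentiated 2 days in DMEM with 2% horse serum. Treated 24 h with compound (10–50 µM), DMSO, or resveratrol 50 µM (positive control). SIRT1 mRNA measured by qRT-PCR (40 cycles, 95/60 °C), GAPDH reference, ΔΔCt vs DMSO. Triplicate; mean ± S.E.M.; one-way ANOVA with Tukey.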

For a further experiment, the system named is Escherichia coli. The experiment in a line: Antimicrobial activity against Escherichia coli U541 assessed as diameter of inhibition zone measured after 24 hrs by disc diffusion assay. Type of experiment: functional. The method, boiled down: (§2)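 Bacteria grown in Mueller Hinton broth at 37 °C for 24 h and adjusted to 0.5 McFarland. 6 mm paper discs loaded with 2 µg compound (20 µL) placed on Mueller Hinton agar spread with the suspension, then incubated 37 °C for 24 h. Inhibition-zone diameter measured including the disc. Blank 5% DMSO discs as negative control. Triplicate.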
(In general: A growth-free zone around the sample is the usual read-out of agar diffusion tests.)

Another experiment relates to Cryptococcus neoformans. The experiment in a line: Antimicrobial activity against Cryptococcus neoformans IFM 40215 assessed as diameter of inhibition zone measured after 24 hrs by disc diffusion assay. Type of experiment: functional. The method, boiled down:
(§3)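 Yeasts pre-cultured on YPD agar at 37 °C for 24 h, suspended in Mueller Hinton broth and adjusted to 0.5 McFarland. 6 mm discs carrying 2 µg compound (20 µL) laid on Mueller Hinton agar spread with the fungal suspension, then incubated 37 °C for 24 h. Zone diameter read including the disc. 5% DMSO discs as negative control. Triplicate.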

In experiment [2] the test system is C2C12. The experiment in a line: Upregulation of SIRT1 mRNA expression in mouse C2C12 cells at 50 uM measured after 24 hrs by qRT-PCR analysis. Type of experiment: functional, cell-based. Summed up: as §1
For orientation: In qPCR the cycle at which signal appears reflects the starting amount.

Another experiment has as its system Staphylococcus aureus. In words: Antimicrobial activity against methicillin-resistant Staphylococcus aureus N315 measured after 24 hrs by disc diffusion method. Type of experiment: functional, organism-based. The method, boiled down: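 Disc diffusion on Müller Hinton agar. MRSA N315 grown in Müller Hinton broth at 37 °C for 24 h, then adjusted to McFarland 0.5. Sterile 6 mm paper discs loaded with 20 µL (2 µg) of compound. Incubation at 37 °C for 24 h. Read-out is inhibition zone diameter including the disc. Negative control was discs with 5% DMSO. Triplicate; mean ± S.E.M.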

In experiment [3] the test system is Meyerozyma guilliermondii. The experiment in a line: Antimicrobial activity against Candida guilliermondii TIMM 0260 measured after 24 hrs by disc diffusion method. Type of experiment: functional, organism-based. The method, boiled down:
as §3

Another experiment deals with [Candida] auris. The experiment in a line: Antimicrobial activity against Candida auris JCM 15448 measured after 24 hrs by disc diffusion method. Type of experiment: functional, organism-based. The note with it: Candidozyma auris. The method, boiled down: as §3
The next experiment has as its system Candida albicans. The experiment in a line: Antimicrobial activity against Candida albicans IFM 40213 measured after 24 hrs by disc diffusion method. Type of experiment: functional, organism-based. The method, boiled down: as §3
A further experiment has as its system Candida parapsilosis. The experiment in a line: Antimicrobial activity against Candida parapsilosis IFM 40218 measured after 24 hrs by disc diffusion method. Type of experiment: functional, organism-based. Summed up:
as §3

The next experiment concerns Nakaseomyces glabratus. The experiment in a line: Antimicrobial activity against Candida glabrata IFM 40217 measured after 24 hrs by disc diffusion method. Type of experiment: functional, organism-based. Summed up:
as §3

A further experiment deals with Enterococcus faecalis. The experiment in a line: Antimicrobial activity against Enterococcus faecalis JCM7783 measured after 24 hrs by disc diffusion method. Type of experiment: functional, organism-based. Summed up:
as §2

The subject of another experiment is Bacillus subtilis. The experiment in a line: Antimicrobial activity against Bacillus subtilis HA101 measured after 24 hrs by disc diffusion method. Type of experiment: functional, organism-based. Summed up: as §2

SMILES strings stand for the structures. The source made the active and inactive calls. The calls are words filed in the database; no cut-off is given here. Where a SMILES comes first, the peptide text is derived from it.

With `CC[C@H](C)[C@@H]1NC(=O)[C@H](C(C)C)NC(=O)[C@@H]2CCCN2C(=O)[C@H]([C@@H](C)CC)NC(=O)[C@H](CC(C)C)NC(=O)[C@@H]2CCCN2C(=O)[C@@H]2CCCN2C(=O)[C@H](CC(C)C)NC1=O` (cyclo(ILPPLIPV)), the “fold change (FC)” value with C2C12 [1] was 1.5. Also, the entries for the “diameter of the inhibition zone (DIZ)” value in the experiment with Escherichia coli and in the experiment with Cryptococcus neoformans were 9.4 mm and 7.7 mm, respectively.
In the case of `Oc1ccc(/C=C/c2cc(O)cc(O)c2)cc1`, in the experiment on C2C12 [2], the result was Active.
As to `CC[C@H](C)[C@@H]1NC(=O)[C@H](CC(C)C)NC(=O)[C@@H]2CCCN2C(=O)[C@@H]2CCCN2C(=O)[C@H](CC(C)C)NC(=O)[C@H](C(C)C)NC(=O)[C@H](C(C)C)NC(=O)[C@@H]2CCCN2C1=O` (cyclo(IPVVLPPL)), the outcome (in the experiment with Staphylococcus aureus; in [3]; in [Candida] auris; in the experiment with Escherichia coli; in the experiment on Candida albicans; with Candida parapsilosis) was inactive. For the same molecule, the result with Cryptococcus neoformans, in the experiment on Nakaseomyces glabratus, in the experiment on Enterococcus faecalis and in the experiment on Bacillus subtilis was inactive.

The values above are taken from ChEMBL document CHEMBL4610058, “Mariannamides A and B, new cyclic octapeptides isolated from Mariannaea elegans NBRC102301” (2020).
